Results as given in ChEMBL document CHEMBL1770087, “Novel 3-chlorooxazolidin-2-ones as antimicrobial agents” (Bioorg Med Chem Lett, 2011).
Values after ≈ are worked out from the molar mass of the structure shown.

Key:
[1] = Therapeutic index, ratio of CT50 for mouse L929 cells to Candida albicans ATCC 10231; format: cell-based; conditions: read-out: TI
In short: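 Antifungal index is the L929 CT50 (1 h exposure, overnight recovery, Dojindo viability) divided by the MFC against C. albicans. MFC is from a modified CLSI M26-A method: phosphate-buffered saline pH 7 in place of Mueller–Hinton broth, 1 h compound residence.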

Candida albicans = assay: Antifungal activity against Candida albicans ATCC 10231 at pH 7 by CLSI M26A method; format: functional
In short: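 Modified CLSI M26-A method with phosphate-buffered saline (pH 7) in place of Mueller–Hinton broth and compound contact shortened to 1 h. The read-out was the minimum fungicidal concentration (MFC).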

Staphylococcus aureus = assay: Antibacterial activity against Staphylococcus aureus ATCC 29213 at pH 7 by CLSI M26A method; format: functional
In short: (§1)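 Modified CLSI M26-A bactericidal method in which phosphate-buffered saline (pH 7) replaced Mueller–Hinton broth and compound contact was cut to 1 h. The read-out was the minimum bactericidal concentration (MBC).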

Escherichia coli = assay: Antibacterial activity against Escherichia coli ATCC 25922 at pH 7 by CLSI M26A method; format: functional; in short: as §1
[2] = Cytotoxicity against mouse L929 cells after 1 hr at pH 7 by Dojindo cell proliferation assay; format: cell-based
In short: (§2)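 L929 mouse fibroblasts exposed to test article for 1 h in test solution at pH 7, or at pH 4 where flagged. Compound then removed and cells incubated overnight. Viability read with Dojindo cell proliferation assay; CT50 reported in mM.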

[3] = Therapeutic index, ratio of CT50 for mouse L929 cells to Escherichia coli ATCC 25922; format: cell-based; conditions: pooled result: one value given for 2 cell lines, strains, targets or settings, read-out: TI
[4] = Cytotoxicity against mouse L929 cells after 1 hr at pH 4 by Dojindo cell proliferation assay; format: cell-based; in short: as §2

SMILES | selectivity ratio [1] | MFC (Candida albicans) | MBC (Staphylococcus aureus) | MBC (Escherichia coli) | CC50 at 1 h [2] | selectivity ratio [3] | CC50 at 1 h [4]
CC1(C)C(CS(=O)(=O)[O-])OC(=O)N1Cl.[Na+] (configuration not stated) | 1 | 1020 µg/mL | 512 µg/mL | 256 µg/mL | 4300 µM | 2.9 | –
CC[N+](C)(C)CC1(C)COC(=O)N1Cl.[Cl-] (configuration not stated) | 28 | 8 µg/mL | 4 µg/mL | 2 µg/mL | – | 78 | 860 µM
CC1(C)COC(=O)N1Cl | 0.02 | 512 µg/mL (≈ 3420 µM) | 4 µg/mL (≈ 26.7 µM) | 1 µg/mL (≈ 6.69 µM) | 70 µM | 5.2 | –
CC1(CS(=O)(=O)CCCC(=O)O)COC(=O)N1Cl (configuration not stated) | – | > 1020 µg/mL | 8 µg/mL (≈ 26.7 µM) | 16 µg/mL (≈ 53.4 µM) | 520 µM | 14 | –
C[N+]1(C)CCC2(CC1)CN(Cl)C(=O)O2.[Cl-] | 0.7 | 256 µg/mL | 32 µg/mL | 16 µg/mL | – | 7.9 | 700 µM
CC1(C[N+](C)(C)C)COC(=O)N1Cl.[Cl-] (configuration not stated) | – | 16 µg/mL | 4 µg/mL | 2 µg/mL | – | – | –
CC1(C)C(C[N+](C)(C)C)OC(=O)N1Cl.[Cl-] (configuration not stated) | 2.7 | 64 µg/mL | 32 µg/mL | 16 µg/mL | 690 µM | 7.6 | –
CC1(CS(=O)(=O)CCS(=O)(=O)[O-])COC(=O)N1Cl.[Na+] (configuration not stated) | 1.5 | 128 µg/mL | 32 µg/mL | 16 µg/mL | 600 µM | 8.5 | –
CC1(CS(=O)(=O)[O-])COC(=O)N1Cl.[Na+] (configuration not stated) | 0.25 | 1020 µg/mL | 128 µg/mL | 256 µg/mL | 800 µM | 1.4 | –
CCC[N+](C)(C)CC1(C)COC(=O)N1Cl.[Cl-] (configuration not stated) | 31 | 8 µg/mL | 2 µg/mL | 2 µg/mL | – | 122 | 900 µM
CC1(C[N+]2(C)CCCC2)COC(=O)N1Cl.[Cl-] (configuration not stated) | 19 | 16 µg/mL | 4 µg/mL | 4 µg/mL | – | 76 | 1130 µM
